In ChEMBL document CHEMBL4339195, “Di-aryl Sulfonamide Motif Adds π-Stacking Bulk in Negative Allosteric Modulators of the NMDA Receptor” (ACS Med Chem Lett, 2019):

Experiments:
Format in all cases: cell-based
[1] = target: Glutamate NMDA receptor; Grin1/Grin2b (Rattus norvegicus) (UniProt P35439+Q00960); assay: Negative allosteric modulation of recombinant rat GluN1/GluN2B expressed in Xenopus laevis oocytes assessed as inhibition of glutamate/glycine-induced current response at 30 uM at -40 mV holding potential by two-electrode voltage clamp method relative to glutamate/glycine
How it was run: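 Oocyte voltage clamp at -40 mV. Drug co-applied with 100 µM glutamate plus 30 µM glycine; response given as percent of the average of control and recovery currents to agonist alone.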

[2] = target: T1, Ionotropic glutamate receptor NMDA 1/2D (Rattus norvegicus) (UniProt P35439+Q62645); assay: Negative allosteric modulation of recombinant rat GluN1/GluN2D expressed in Xenopus laevis oocytes assessed as inhibition of glutamate/glycine-induced current response at saturated concentration at -40 mV holding potential by two-electrode voltage clamp method relative to glutamate/glycine
How it was run: (§1)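 Hill fit of the composite concentration-response curve in oocytes, with agonist 100 µM glutamate plus 30 µM glycine. Residual response in saturating compound is either fixed at 0 or fitted. 8-16 oocytes from 2-3 frogs.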

[3] = target: CHRNA1/CHRNB1/CHRNG/CHRND (Rattus norvegicus) (UniProt P25109+P25108+P25110+P18916); assay: Negative allosteric modulation of rat alpha1betagammadelta nACHR expressed in Xenopus laevis oocytes assessed as inhibition of acetylcholine-induced current response at 30 uM at -40 mV holding potential by two-electrode voltage clamp method relative to acetylcholine alone
How it was run: (§2)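 Oocyte two-electrode voltage clamp at -40 mV holding. Test compound co-applied with agonist; response given as percent of the mean of control and recovery currents to agonist alone. Agonists: 100 µM glutamate (AMPA, kainate), 100 µM GABA (GABA receptors), 100 µM glycine (glycine receptor), 100 µM serotonin (5-HT3A), 9 µM ATP (P2X), 1 µM acetylcholine (nicotinic).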

[4] = target: T1, Ionotropic glutamate receptor NMDA 1/2D (Rattus norvegicus); assay: Negative allosteric modulation of recombinant rat GluN1/GluN2D expressed in Xenopus laevis oocytes assessed as inhibition of glutamate/glycine-induced current response at 30 uM at -40 mV holding potential by two-electrode voltage clamp method relative to glutamate/glycine; conditions: values are per cent of control
How it was run: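 Oocytes recorded while the drug is co-applied with a maximally effective 100 µM glutamate plus 30 µM glycine. Response is expressed as percent of the glutamate/glycine control. IC50 comes from a Hill fit to the average composite concentration-response curve. 8-16 oocytes from 2-3 frogs per compound and receptor.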

[5] = target: T1, Ionotropic glutamate receptor NMDA 1/2D (Rattus norvegicus); assay: Potency index, ratio of NP11999 IC50 to test compound IC50 for negative allosteric modulation of recombinant rat GluN1/GluN2D expressed in Xenopus laevis oocytes assessed as inhibition of glutamate/glycine-induced current response
[6] = target: Glutamate receptor ionotropic, kainate 2 (Rattus norvegicus) (UniProt P42260); assay: Negative allosteric modulation of rat GluK2 expressed in Xenopus laevis oocytes assessed as inhibition of glutamate-induced current response at 30 uM at -40 mV holding potential in presence of concanavalin A by two-electrode voltage clamp method relative to glutamate alone; how it was run: as §2
[7] = target: T2, Glutamate NMDA receptor; Grin1/Grin2c (Rattus norvegicus) (UniProt P35439+Q00961); assay: Negative allosteric modulation of recombinant rat GluN1/GluN2C expressed in Xenopus laevis oocytes assessed as inhibition of glutamate/glycine-induced current response at saturated concentration at -40 mV holding potential by two-electrode voltage clamp method relative to glutamate/glycine; how it was run: as §1
[8] = target: T2, Glutamate NMDA receptor; Grin1/Grin2c (Rattus norvegicus); assay: Potency index, ratio of NP11999 IC50 to test compound IC50 for negative allosteric modulation of recombinant rat GluN1/GluN2C expressed in Xenopus laevis oocytes assessed as inhibition of glutamate/glycine-induced current response

Sequence of Glutamate receptor ionotropic, kainate 2 (Rattus norvegicus) (P42260 whole entry): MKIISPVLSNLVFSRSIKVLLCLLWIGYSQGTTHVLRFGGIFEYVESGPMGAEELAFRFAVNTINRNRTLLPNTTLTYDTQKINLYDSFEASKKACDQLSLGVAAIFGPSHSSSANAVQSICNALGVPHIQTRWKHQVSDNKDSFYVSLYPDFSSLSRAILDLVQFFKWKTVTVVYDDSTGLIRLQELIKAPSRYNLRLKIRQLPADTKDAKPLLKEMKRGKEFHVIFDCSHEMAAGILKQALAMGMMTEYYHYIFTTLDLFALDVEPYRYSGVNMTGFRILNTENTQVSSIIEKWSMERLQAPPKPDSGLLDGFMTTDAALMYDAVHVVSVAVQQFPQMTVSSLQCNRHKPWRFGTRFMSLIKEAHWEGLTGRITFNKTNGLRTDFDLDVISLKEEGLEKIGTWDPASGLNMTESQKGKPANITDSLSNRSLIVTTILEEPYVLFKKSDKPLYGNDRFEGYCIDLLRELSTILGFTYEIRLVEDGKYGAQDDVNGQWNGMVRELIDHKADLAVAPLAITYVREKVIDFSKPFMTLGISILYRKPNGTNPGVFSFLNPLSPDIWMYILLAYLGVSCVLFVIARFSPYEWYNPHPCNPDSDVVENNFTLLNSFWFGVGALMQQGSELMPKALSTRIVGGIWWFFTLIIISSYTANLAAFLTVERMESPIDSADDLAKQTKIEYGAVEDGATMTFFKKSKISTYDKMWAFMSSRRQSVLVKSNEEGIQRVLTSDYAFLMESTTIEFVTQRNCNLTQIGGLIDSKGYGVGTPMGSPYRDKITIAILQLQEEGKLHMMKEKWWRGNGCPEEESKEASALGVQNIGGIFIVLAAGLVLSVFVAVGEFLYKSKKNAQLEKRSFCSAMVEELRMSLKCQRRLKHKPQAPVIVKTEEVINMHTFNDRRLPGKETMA

## CCN(CC)C(=O)Oc1ccc(C(=O)Nc2cccc(CCNS(=O)(=O)c3ccccc3)c2)cc1
[1]
  inhibition: 24%
[2]
  inhibition: 0%
[3]
  inhibition: 27%
[4]
  residual activity: 8.9 to 9%
[5]
  Ratio IC50: < 6
[6]
  inhibition: 92%
[7]
  inhibition: 0%
[8]
  Ratio IC50: < 6
